Experimental data: ChEMBL document CHEMBL1949525, “Boranophosphate isoster controls P2Y-receptor subtype selectivity and metabolic stability of dinucleoside polyphosphate analogues” (J Med Chem, 2012)
Calls of active or inactive are those of the source. The calls are words filed in the database; no cut-off is given here.

What was measured:
[1] = target: P2Y purinoceptor 1 (Meleagris gallopavo) (UniProt P49652); assay: Antagonist activity at turkey P2Y purinoceptor 1 expressed in human 1321N1 cells assessed as inhibition of 2-Sme-ADP-induced increase in intracellular calcium concentration by spectrofluorimetry; assay type: functional, cell-based
Chain of P2Y purinoceptor 1 (Meleagris gallopavo) (P49652 whole entry): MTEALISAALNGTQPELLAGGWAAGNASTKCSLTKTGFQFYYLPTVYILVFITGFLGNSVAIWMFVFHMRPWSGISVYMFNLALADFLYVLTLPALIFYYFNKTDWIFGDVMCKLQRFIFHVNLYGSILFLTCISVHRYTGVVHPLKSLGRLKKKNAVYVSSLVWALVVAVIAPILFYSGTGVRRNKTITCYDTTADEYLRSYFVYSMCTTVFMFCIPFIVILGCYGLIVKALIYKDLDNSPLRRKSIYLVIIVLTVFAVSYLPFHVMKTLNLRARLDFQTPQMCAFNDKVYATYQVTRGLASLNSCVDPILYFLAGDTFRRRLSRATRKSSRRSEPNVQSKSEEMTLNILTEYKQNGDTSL
Method in brief: (§1)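 Fura-2-loaded 1321N1 transfectants (turkey P2Y1, human P2Y2/P2Y4, rat P2Y6) in Hepes-buffered saline, pH 7.4, at 37 °C. Analogues were tested against equimolar reference agonist: 2-MeS-ADP for P2Y1, UTP for P2Y2/4, UDP for P2Y6. Blockade of the [Ca2+]i rise was followed by dual-excitation spectrofluorometry.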

[2] = target: T1, P2Y purinoceptor 2 (Homo sapiens, UniProt P41231); assay: Antagonist activity at human P2Y purinoceptor 2 expressed in human 1321N1 cells assessed as inhibition of UTP-induced increase in intracellular calcium concentration by spectrofluorimetry; assay type: functional, cell-based; method in brief: as §1
T1 sequence (P41231 whole entry): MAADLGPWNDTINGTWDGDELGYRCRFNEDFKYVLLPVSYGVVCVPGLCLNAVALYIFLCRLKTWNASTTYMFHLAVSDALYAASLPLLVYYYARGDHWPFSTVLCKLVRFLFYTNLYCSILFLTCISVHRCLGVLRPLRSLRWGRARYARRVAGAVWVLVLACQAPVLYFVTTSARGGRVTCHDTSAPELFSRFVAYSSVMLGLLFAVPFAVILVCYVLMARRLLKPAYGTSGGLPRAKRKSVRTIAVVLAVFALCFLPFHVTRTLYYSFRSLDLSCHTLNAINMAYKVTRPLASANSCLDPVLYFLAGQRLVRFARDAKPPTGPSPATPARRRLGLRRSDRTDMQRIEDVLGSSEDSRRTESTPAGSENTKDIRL

[3] = target: T2, P2Y purinoceptor 4 (Homo sapiens, UniProt P51582); assay: Antagonist activity at human P2Y purinoceptor 4 expressed in human 1321N1 cells assessed as inhibition of UTP-induced increase in intracellular calcium concentration by spectrofluorimetry; assay type: functional, cell-based; method in brief: as §1
T2 sequence (P51582 whole entry): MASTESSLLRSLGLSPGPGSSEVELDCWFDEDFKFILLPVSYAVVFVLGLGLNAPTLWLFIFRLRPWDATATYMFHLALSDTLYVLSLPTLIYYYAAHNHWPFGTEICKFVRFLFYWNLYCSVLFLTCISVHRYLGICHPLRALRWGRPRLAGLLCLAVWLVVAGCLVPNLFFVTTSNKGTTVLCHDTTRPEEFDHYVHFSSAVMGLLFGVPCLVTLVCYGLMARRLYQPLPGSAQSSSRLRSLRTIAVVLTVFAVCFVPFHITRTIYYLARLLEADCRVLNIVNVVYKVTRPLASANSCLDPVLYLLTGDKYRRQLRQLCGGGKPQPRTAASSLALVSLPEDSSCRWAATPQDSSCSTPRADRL

[4] = target: P2Y purinoceptor 6 (Rattus norvegicus) (UniProt Q63371); assay: Antagonist activity at rat P2Y purinoceptor 6 expressed in human 1321N1 cells assessed as inhibition of UDP-induced increase in intracellular calcium concentration by spectrofluorimetry; assay type: functional, cell-based; method in brief: as §1
Chain of P2Y purinoceptor 6 (Rattus norvegicus) (Q63371 whole entry): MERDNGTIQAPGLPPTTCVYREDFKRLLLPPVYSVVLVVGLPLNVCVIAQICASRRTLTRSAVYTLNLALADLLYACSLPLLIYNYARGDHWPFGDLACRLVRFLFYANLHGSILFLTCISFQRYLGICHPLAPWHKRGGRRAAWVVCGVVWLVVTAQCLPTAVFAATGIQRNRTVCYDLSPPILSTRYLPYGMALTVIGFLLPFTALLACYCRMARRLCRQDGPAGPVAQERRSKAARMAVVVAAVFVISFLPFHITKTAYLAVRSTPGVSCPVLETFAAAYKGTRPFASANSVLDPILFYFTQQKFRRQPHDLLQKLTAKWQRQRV

[5] = target: T1, P2Y purinoceptor 2; assay: Agonist activity at human P2Y purinoceptor 2 expressed in human 1321N1 cells assessed as increase in intracellular calcium concentration at 100 uM by spectrofluorimetry; assay type: functional, cell-based
[6] = test system: e-NPP1; assay: (§2) Stability of the compound assessed as human e-NPP1-mediated hydrolysis at pH 8.5 after 20 mins by HPLC analysis; assay type: ADME; conditions: human, human e-NPP1 enzyme, pH 8.5; read-out: Drug degradation
Method in brief: (§3)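 Human NPP1 preparation preincubated 3 min at 37 °C in 1 mM CaCl2, 200 mM NaCl, 10 mM KCl, 100 mM Tris, pH 8.5. Started with 0.2 mM dinucleotide solution (added volume) and stopped after 20 min in ice-cold perchloric acid. Neutralised with KOH, then NMP formation followed by HPLC. Percent substrate hydrolysed is the mean of two experiments run in triplicate.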

[7] = target: T2, P2Y purinoceptor 4; assay: Agonist activity at human P2Y purinoceptor 4 expressed in human 1321N1 cells assessed as increase in intracellular calcium concentration by spectrofluorimetry; assay type: functional, cell-based; conditions: 1321-n1
Method in brief: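 1321N1 astrocytoma cells (no endogenous P2Y receptors) stably expressing hP2Y4, grown in DMEM with 5% FBS, penicillin/streptomycin and 500 μg/mL G-418. Fura-2-loaded cell suspensions; compounds applied at various concentrations, 37 °C, 10 mM Hepes-buffered saline pH 7.4 with 1 mM CaCl2/MgCl2. Peak [Ca2+]i rise by dual-excitation fluorometry gives EC50; UTP reference agonist; three experiments on separate days.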

[8] = target: P2Y purinoceptor 6 (Rattus norvegicus, UniProt Q63371); assay: Agonist activity at rat P2Y purinoceptor 6 expressed in human 1321N1 cells assessed as increase in intracellular calcium concentration by spectrofluorimetry; assay type: functional, cell-based; conditions: read-out: EC50
Chain of P2Y purinoceptor 6 (Q63371 whole entry): as above
Method in brief: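 1321N1 astrocytoma cells lacking endogenous P2Y receptors, stably transfected with turkey P2Y1, human P2Y2, human P2Y4 or rat P2Y6, grown in DMEM with 5% FBS, penicillin/streptomycin and 500 µg/mL G-418. Fura-2-loaded cell suspensions were exposed at 37 °C in 10 mM Hepes-buffered saline, pH 7.4, with 1 mM CaCl2 and 1 mM MgCl2. Peak [Ca2+]i rise by dual-excitation spectrofluorometry across concentrations; EC50 from curve fits; three experiments on separate days per subtype.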

[9] = target: P2Y purinoceptor 1 (Meleagris gallopavo) (UniProt P49652); assay: Agonist activity at turkey P2Y purinoceptor 1 expressed in human 1321N1 cells assessed as increase in intracellular calcium concentration at 100 uM by spectrofluorimetry; assay type: functional, cell-based
[10] = as §2; assay type: ADME; conditions: buffer, pH 8.5, 20 min; method in brief: as §3
[11] = Chemical stability of the compound at pH mimicking gastric juice acidity; assay type: physicochemical; conditions: simulated gi fluid
[12] = Chemical stability of the compound at physiological conditions; assay type: physicochemical
[13] = target: P2Y purinoceptor 1 (Meleagris gallopavo) (UniProt P49652); assay: Agonist activity at turkey P2Y purinoceptor 1 expressed in human 1321N1 cells assessed as increase in intracellular calcium concentration by spectrofluorimetry; assay type: functional, cell-based
[14] = target: T1, P2Y purinoceptor 2; assay: Agonist activity at human P2Y purinoceptor 2 expressed in human 1321N1 cells assessed as increase in intracellular calcium concentration by spectrofluorimetry; assay type: functional, cell-based

Activity [1] | Activity [2] | Activity [3] | Activity [4] | metabolised at 20 min [6] | Activity [9] | SMILES | further results
inactive | inactive | inactive | inactive |  |  | BP(=O)(OC[C@H]1O[C@@H](n2ccc(=O)[nH]c2=O)[C@H](O)[C@@H]1O)OP(=O)(O)OP(=O)(O)OP(=O)(O)OC[C@H]1O[C@@H](n2ccc(=O)[nH]c2=O)[C@H](O)[C@@H]1O.CCCCN(CCCC)CCCC.CCCCN(CCCC)CCCC.CCCCN(CCCC)CCCC.CCCCN(CCCC)CCCC (stereo in doubt; 13A) | Activity [5]: Active
 |  |  |  | 3% |  | BP(=O)(OP(=O)(O)OC[C@H]1O[C@@H](n2ccc(=O)[nH]c2=O)[C@H](O)[C@@H]1O)OP(=O)(O)OP(=O)(O)OC[C@H]1O[C@@H](n2ccc(=O)[nH]c2=O)[C@H](O)[C@@H]1O.CCCCN(CCCC)CCCC.CCCCN(CCCC)CCCC.CCCCN(CCCC)CCCC.CCCCN(CCCC)CCCC (stereo in doubt; 7A) | EC50 [7]: Not Active; EC50 [8]: 1930 nM
inactive | inactive | inactive | inactive |  | Active | BP(=O)(OP(=O)(O)OC[C@H]1O[C@@H](n2ccc(=O)[nH]c2=O)[C@H](O)[C@@H]1O)OP(=O)(O)OP(=O)(O)OC[C@H]1O[C@@H](n2ccc(=O)[nH]c2=O)[C@H](O)[C@@H]1O.CCCCN(CCCC)CCCC.CCCCN(CCCC)CCCC.CCCCN(CCCC)CCCC.CCCCN(CCCC)CCCC (stereo in doubt; 7B) | 
 |  |  |  |  |  | BP(=O)(OP(=O)(O)OP(=O)(O)OC[C@H]1O[C@@H](n2ccc(=O)[nH]c2=O)[C@H](O)[C@@H]1O)OP(=O)(O)OP(=O)(O)OC[C@H]1O[C@@H](n2ccc(=O)[nH]c2=O)[C@H](O)[C@@H]1O.CCCCN(CCCC)CCCC.CCCCN(CCCC)CCCC.CCCCN(CCCC)CCCC.CCCCN(CCCC)CCCC.CCCCN(CCCC)CCCC | Stability [10]: Stable; Stability [11]: Stable; Stability [12]: Stable; Activity [13]: inactive; Activity [14]: inactive
inactive | inactive | inactive | inactive |  | Active | BP(=O)(OC[C@H]1O[C@@H](n2ccc(=O)[nH]c2=O)[C@H](O)[C@@H]1O)OP(=O)(O)OP(=O)(O)OC[C@H]1O[C@@H](n2ccc(=O)[nH]c2=O)[C@H](O)[C@@H]1O.CCCCN(CCCC)CCCC.CCCCN(CCCC)CCCC.CCCCN(CCCC)CCCC (stereo in doubt; 11B) | 
inactive | inactive | inactive | inactive |  | Active | BP(=O)(OP(=O)(O)OC[C@H]1O[C@@H](n2cnc3c(N)ncnc32)[C@H](O)[C@@H]1O)OP(=O)(O)OP(=O)(O)OC[C@H]1O[C@@H](n2ccc(=O)[nH]c2=O)[C@H](O)[C@@H]1O.CCCCN(CCCC)CCCC.CCCCN(CCCC)CCCC.CCCCN(CCCC)CCCC.CCCCN(CCCC)CCCC (stereo in doubt; 8A) | 
 |  |  |  | 22% |  | Nc1ncnc2c1ncn2[C@@H]1O[C@H](COP(=O)(O)OP(=O)(O)OP(=O)(O)OC[C@H]2O[C@@H](n3cnc4c(N)ncnc43)[C@H](O)[C@@H]2O)[C@@H](O)[C@H]1O | 
inactive | inactive | inactive | inactive |  |  | BP(=O)(OP(=O)(O)OC[C@H]1O[C@@H](n2ccc(=O)[nH]c2=O)[C@H](O)[C@@H]1O)OP(=O)(O)OP(=O)(O)OC[C@H]1O[C@@H](n2cnc3c(N)ncnc32)[C@H](O)[C@@H]1O.CCCCN(CCCC)CCCC.CCCCN(CCCC)CCCC.CCCCN(CCCC)CCCC.CCCCN(CCCC)CCCC (stereo in doubt; 9A) | Activity [5]: Active
 |  |  |  | 17% |  | Nc1ncnc2c1ncn2[C@@H]1O[C@H](COP(=O)(O)OP(=O)(O)OP(=O)(O)OP(=O)(O)OC[C@H]2O[C@@H](n3cnc4c(N)ncnc43)[C@H](O)[C@@H]2O)[C@@H](O)[C@H]1O [DIADENOSINE TETRAPHOSPHATE] | 
